pIC50: −log10 of the molar value.
Key:
Plasmodium falciparum = experiment: Antiplasmodial activity against chloroquine-sensitive Plasmodium falciparum D10; type: functional, organism-based; details: for pIC50: Plasmodium falciparum, D10, read-out: IC50
Method in brief: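 Asexual erythrocytic-stage P. falciparum kept in continuous in vitro culture (Trager–Jensen). Activity measured by the parasite lactate dehydrogenase assay, with chloroquine diphosphate as reference drug.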

CHO = experiment: Cytotoxicity against CHO cells by MTT assay; type: cell-based, Cricetulus griseus; details: for IC50: cho; for pIC50: Cricetulus griseus, CHO, read-out: IC50
Method in brief: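 Chinese hamster ovary (CHO) cells; growth and survival measured by MTT assay. Samples run in triplicate on one occasion, with emetine dihydrochloride as reference drug.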

[1] = Selectivity index, ratio of IC50 for CHO cells to IC50 for chloroquine-sensitive Plasmodium falciparum D10; type: toxicity, cell-based; details: hamster; read-out: Ratio IC50

Row | pIC50 (Plasmodium falciparum) | IC50 (Plasmodium falciparum) | Compound | IC50 (CHO) | pIC50 (CHO) | selectivity ratio [1]
1 | – | Not Active | CC1(C)C=Cc2c(ccc([C@]3(O)COc4cc(O)cc(O)c4C3=O)c2O)O1 [SOPHORONOL A] | Not Active | – | –
2 | 3.98 | – | COc1c(O)cc([C@]2(O)COc3cc(O)cc(O)c3C2=O)c(OC)c1CC=C(C)C [SOPHONOROL D] | – | 3.77 | 2
3 | – | Not Active | COc1c([C@]2(O)COc3cc(O)cc(O)c3C2=O)ccc2c1C=CC(C)(CO)O2 (stereo not given in full) [SOPHORONOL B] | Not Active | – | –
4 | 3.94 | – | COc1c(C2(O)COc3cc(O)cc(O)c3C2=O)ccc2c1C=CC(C)(C)O2 (stereo not given) [SOPHORONOL] | – | 3.65 | 2
5 | 4.89 | – | COc1c([C@]2(O)COc3c4c(cc(O)c3C2=O)OC(C)(C)CC4)ccc2c1CCC(C)(C)O2 [SOPHONOROL C] | Not Active | – | –

More lines, now with the values behind:

Row | Compound | pIC50 (Plasmodium falciparum) | IC50 (Plasmodium falciparum) | IC50 (CHO) | pIC50 (CHO) | selectivity ratio [1]
6 | COc1cc2ccc(=O)oc2cc1O [SCOPOLETIN] | 3.31 | – | Not Active | – | –
7 | O=c1c(-c2ccc(O)cc2)coc2c(O)c(O)ccc12 | 4.75 | – | Not Active | – | –
8 | CC[C@H]1CN2CCc3cc(OC)c(OC)cc3[C@@H]2C[C@@H]1C[C@H]1NCCc2cc(OC)c(OC)cc21 [EMETINE] | – | – | – | 6.92 | –
9 | O=C(/C=C/c1ccc(O)cc1)c1ccc(O)cc1O [ISOLIQUIRITIGENIN] | 4.49 | – | – | 4.34 | 1
10 | COc1cc(O)c2c(c1CC=C(C)C)OC[C@@](O)(c1ccc(O)c(CC=C(C)C)c1OC)C2=O [SOPHONOROL F] | 4.39 | – | – | – | 3
11 | COc1ccc([C@]2(O)COc3c(CC=C(C)C)c(O)cc(O)c3C2=O)c(OC)c1CC=C(C)C [SOPHONOROL E] | 4.89 | – | – | 3.77 | 13
12 | O=c1cc(-c2ccc(O)c(O)c2)oc2cc(O)ccc12 | 4.71 | – | – | 4.31 | 3
13 | Oc1ccc2c(c1)OC[C@@H]1c3cc4c(cc3O[C@H]21)OCO4 [(+)-MAACKIAIN] | 3.75 | – | Not Active | – | –
